Laboratory results reported in ChEMBL document CHEMBL1151475, “Thiopurine drugs azathioprine and 6-mercaptopurine inhibit Mycobacterium paratuberculosis growth in vitro” (2008).

Key:
[1] = tested on: Mycobacterium avium subsp. paratuberculosis; assay: Antituberculosis activity against Mycobacterium paratuberculosis ATCC 19698 isolated from bovine assessed as lowest drug level producing inhibition at 10^6 CFU of inoculum by MGIT 960 susceptibility test; type: functional
In short: (§1)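 M. paratuberculosis ATCC 19698 at 10^6 CFU per MGIT ParaTB tube in duplicate, drugs at final 1.0–64.0 μg/ml, 37°C in MGIT 960. Inhibition is the lowest concentration whose time to detection exceeds the 1:100 diluted-inoculum solvent control. No detectable growth means the tube never signals positive through 56 days.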

[2] = tested on: Mycobacterium avium subsp. paratuberculosis; assay: Antituberculosis activity against Mycobacterium paratuberculosis ATCC 19698 isolated from bovine assessed as lowest drug level producing inhibition at 10^6 CFU of inoculum by agar counting method; type: functional
In short: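 ATCC 19698 at 10^6 CFU was exposed to drug (1.0–64.0 μg/ml) in MGIT ParaTB medium at 37°C. Aliquots taken at 3 and 5 days were centrifuged, resuspended in PBS and declumped with glass beads. Serial dilutions were plated in quadruplicate on 7H10/OADC/mycobactin J and counted after 8 weeks. Inhibition is the lowest concentration giving a 2 log10 (99%) CFU reduction.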

[3] = tested on: Mycobacterium avium subsp. paratuberculosis; assay: Antituberculosis activity against Mycobacterium paratuberculosis ATCC 19698 isolated from bovine assessed as minimum drug level resulting in no detectable growth at 10^6 CFU of inoculum after 56 days by MGIT 960 susceptibility test; type: functional; in short: as §1
[4] = tested on: Mycobacterium avium subsp. paratuberculosis; assay: Antituberculosis activity against Mycobacterium paratuberculosis JTC303 isolated from bovine assessed as minimum drug level required for inhibition by MGIT 960 susceptibility test; type: functional
In short: (§2)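 10^5 to 10^6 CFU from single-cell suspensions inoculated in duplicate into MGIT ParaTB medium with supplement and egg yolk. Drugs were at final 0.5–64.0 μg/ml, with 128.0 μg/ml added for some strains. Tubes were incubated at 37°C in MGIT 960. Inhibition is the lowest concentration giving a time to detection longer than a drug-free 1:100 inoculum control. Killing is no positive signal through 56 days.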

[5] = tested on: Mycobacterium avium subsp. paratuberculosis; assay: Antituberculosis activity against Mycobacterium paratuberculosis JTC303 isolated from bovine assessed as minimum drug level required for killing after 56 days by MGIT 960 susceptibility test; type: functional; in short: as §2
[6] = tested on: Mycobacterium avium subsp. paratuberculosis; assay: Antituberculosis activity against Mycobacterium paratuberculosis UCF-4 isolated from Crohn's disease patient assessed as minimum drug level required for inhibition by MGIT 960 susceptibility test; type: functional; in short: as §2
[7] = tested on: Mycobacterium avium subsp. paratuberculosis; assay: Antituberculosis activity against Mycobacterium paratuberculosis UCF-4 isolated from Crohn's disease patient assessed as minimum drug level required for killing after 56 days by MGIT 960 susceptibility test; type: functional; in short: as §2
[8] = tested on: Mycobacterium avium subsp. paratuberculosis; assay: Antituberculosis activity against Mycobacterium paratuberculosis UCF-5 isolated from Crohn's disease patient assessed as minimum drug level required for inhibition by MGIT 960 susceptibility test; type: functional; in short: as §2
[9] = tested on: Mycobacterium avium subsp. paratuberculosis; assay: Antituberculosis activity against Mycobacterium paratuberculosis UCF-5 isolated from Crohn's disease patient assessed as minimum drug level required for killing after 56 days by MGIT 960 susceptibility test; type: functional; in short: as §2
[10] = tested on: Mycobacterium avium subsp. paratuberculosis; assay: Antituberculosis activity against Mycobacterium paratuberculosis UCF-7 isolated from Crohn's disease patient assessed as minimum drug level required for inhibition by MGIT 960 susceptibility test; type: functional; in short: as §2
[11] = tested on: Mycobacterium avium subsp. paratuberculosis; assay: Antituberculosis activity against Mycobacterium paratuberculosis UCF-7 isolated from Crohn's disease patient assessed as minimum drug level required for killing after 56 days by MGIT 960 susceptibility test; type: functional; in short: as §2
[12] = tested on: Mycobacterium avium subsp. paratuberculosis; assay: Antituberculosis activity against Mycobacterium paratuberculosis B213 isolated from bovine assessed as minimum drug level required for inhibition by MGIT 960 susceptibility test; type: functional; in short: as §2
[13] = tested on: Mycobacterium avium subsp. paratuberculosis; assay: Antituberculosis activity against Mycobacterium paratuberculosis B213 isolated from bovine assessed as minimum drug level required for killing after 56 days by MGIT 960 susceptibility test; type: functional; in short: as §2
[14] = tested on: Mycobacterium avium subsp. paratuberculosis; assay: Antituberculosis activity against Mycobacterium paratuberculosis B236 isolated from bovine assessed as minimum drug level required for inhibition by MGIT 960 susceptibility test; type: functional; in short: as §2
[15] = tested on: Mycobacterium avium subsp. paratuberculosis; assay: Antituberculosis activity against Mycobacterium paratuberculosis B236 isolated from bovine assessed as minimum drug level required for killing after 56 days by MGIT 960 susceptibility test; type: functional; in short: as §2
[16] = tested on: Mycobacterium avium subsp. paratuberculosis; assay: Antituberculosis activity against Mycobacterium paratuberculosis B238 isolated from bovine assessed as minimum drug level required for inhibition by MGIT 960 susceptibility test; type: functional; in short: as §2
[17] = tested on: Mycobacterium avium subsp. paratuberculosis; assay: Antituberculosis activity against Mycobacterium paratuberculosis B238 isolated from bovine assessed as minimum drug level required for killing after 56 days by MGIT 960 susceptibility test; type: functional; in short: as §2
Mycobacterium avium [18] = assay: Antituberculosis activity against Mycobacterium avium ATCC 35712 isolated from chicken assessed as minimum drug level required for inhibition by MGIT 960 susceptibility test; type: functional; in short: as §2
Mycobacterium avium [19] = assay: Antituberculosis activity against Mycobacterium avium ATCC 35712 isolated from chicken assessed as minimum drug level required for killing after 56 days by MGIT 960 susceptibility test; type: functional; in short: as §2
[20] = tested on: Mycobacterium avium subsp. paratuberculosis; assay: Antituberculosis activity against Mycobacterium paratuberculosis UCF-7 isolated from Crohn's disease patient assessed as colony counts at 2 ug after 12 days by MGIT 960 susceptibility test; type: functional
[21] = tested on: Mycobacterium avium subsp. paratuberculosis; assay: Antituberculosis activity against Mycobacterium paratuberculosis UCF-7 isolated from Crohn's disease patient assessed as colony counts at 4 ug after 12 days by MGIT 960 susceptibility test; type: functional
[22] = tested on: Mycobacterium avium subsp. paratuberculosis; assay: Antituberculosis activity against Mycobacterium paratuberculosis ATCC 19698 isolated from bovine assessed as viability after 5 to 8 days by standard plate count method

Q: Which results are given for O=C(O)c1cn(C2CC2)c2cc(N3CCNCC3)c(F)cc2c1=O [CIPROFLOXACIN]?
A: Activity [1]: 1 µg/mL; Activity [2]: 1 µg/mL; Activity [3]: 32 µg/mL; Activity [4]: 2 µg/mL; Activity [5]: 8 µg/mL; Activity [6]: 1 µg/mL; Activity [7]: 4 µg/mL; Activity [8]: 2 µg/mL; Activity [9]: 4 µg/mL; Activity [10]: 1 µg/mL; Activity [11]: 4 µg/mL; Activity [12]: 4 µg/mL; Activity [13]: 16 µg/mL; Activity [14]: 4 µg/mL; Activity [15]: 16 µg/mL; Activity [16]: 4 µg/mL; Activity [17]: 16 µg/mL; Activity (Mycobacterium avium [18]): 16 µg/mL; Activity (Mycobacterium avium [19]): 64 µg/mL; log10CFU/ml [20]: 1.98; log10CFU/ml [21]: 0.76; log10CFU/ml [22]: 1

Q: What does the source list for Nc1ccc(O)c(C(=O)O)c1 [MESALAMINE]?
A: Activity [1]: >64 µg/mL; Activity [2]: >64 µg/mL; Activity [3]: >64 µg/mL
